# Source: PubChem
# Hits are enriched below; roughly 1.8% of the tested compounds scored in any of these assays.
# mABHD4 FP: inhibitors of mouse ABHD4 | 370,000 compounds, 0.54% hits | inhibition, % at 8.92 µM | purified mABHD4, FP-Rh probe fluorescence polarization | Q8VD66 | AID 720543;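 active = inhibition exceeding the mean over every tested compound plus 3 SD, cut at about 30% in these data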;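 note: 0% = plate median of compound wells and 100% = S159A mutant with DMSO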
#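 Assay system: mouse ABHD4 enzyme, wild type / Also added: fluorescent activity-based probe FP-Rh / Doses: single nominal dose of 8.92 µM, 0.89% DMSO final / Timing: 45 min compound pre-incubation plus 60 min probe step, 25 °C / Signal: FP readout, ex 525 nm / em 598 nm / Control set: S159A mutant/DMSO as 100%, compound-well median as 0%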
# TCR CD3 inh: blocks the human TCR-CD3 interaction | TAMRA-labeled TCR probe fluorescence, biochemical | inhibition, % at 9.4 µM | 360,000 compounds, 0.37% hits | AID 651800; in the data active = inhibition above about 19%;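 note: recombinant mutant TCR 2C K166C tagged with TAMRA read by polarization; 0% = receptor in buffer alone and 100% = receptor with positive control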
# HTRA1 inhibitor: blocks human HTRA1 serine peptidase. 340,000 compounds, 0.5% hits. recombinant HTRA1, FP-rhodamine activity-based probe, fluorescence polarization. inhibition, % at 5.96 µM. Q92743. AID 504803; in the data active = inhibition above about 36%;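 note: 0% = enzyme with DMSO and 100% = wells lacking enzyme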
# PME-1 inh: blocks human protein phosphatase methylesterase 1 | inhibition, % at 5.9 µM | 320,000 compounds, 0.53% hits | recombinant PME-1, FP-Rh probe fluorescence polarization | Q9Y570;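 active = inhibition above the campaign mean of all compounds plus 3 SD, cut at about 26% in these data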;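 note: competitive labeling of PME-1 active site by serine hydrolase directed probe; 0% = PME-1 with DMSO and 100% = wells lacking PME-1 enzyme; inhibitors block probe labeling so polarization falls and inhibition rises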
# Target sequence (Q9Y570 whole entry, looked up): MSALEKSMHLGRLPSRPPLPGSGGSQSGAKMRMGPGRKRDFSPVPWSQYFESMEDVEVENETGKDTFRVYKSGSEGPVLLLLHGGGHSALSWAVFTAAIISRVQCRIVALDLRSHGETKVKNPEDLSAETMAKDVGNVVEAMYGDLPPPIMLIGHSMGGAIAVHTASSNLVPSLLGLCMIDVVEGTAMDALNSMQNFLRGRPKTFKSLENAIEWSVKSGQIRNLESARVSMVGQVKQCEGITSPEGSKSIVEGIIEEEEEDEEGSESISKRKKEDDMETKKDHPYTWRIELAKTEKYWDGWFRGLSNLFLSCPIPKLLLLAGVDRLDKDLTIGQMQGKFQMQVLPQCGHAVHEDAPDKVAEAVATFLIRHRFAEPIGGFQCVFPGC
# Fam108B inh: Fam108B inhibition, counter-screen for RBBP9 inhibitors; recombinant Fam108B, FP-Rh probe fluorescence polarization; inhibition, % at 9.51 µM; 300,000 compounds, 0.33% hits;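 active = inhibition above the screen mean inhibition plus 3 SD, computed separately per campaign, cut at about 18% in these data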;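 note: inhibitors lower polarization as less probe binds the enzyme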
# SIAE inh: human SIAE inhibition, primary screen; Q9HAT2; SIAE FP-Rh probe binding, fluorescence polarization; inhibition, % at 9.66 µM; 370,000 compounds, 0.69% hits; AID 1053197;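 active = inhibition above a cutoff: mean of compounds within the control limits plus 3 SD of those, cut at about 17% in these data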;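 note: 0% = plate median of compound wells and 100% = probe without SIAE protein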
# Starred values were filed as active, the others as inactive; x = no result shown.
SMILES,mABHD4 FP,TCR CD3 inh,HTRA1 inhibitor,PME-1 inh,Fam108B inh,SIAE inh
Cc1nc2scc(-c3cccs3)c2c(=O)o1,3.0,1.4,3.8,0.3,3.9,2.9
CCCCn1c(NC(=O)c2ccc(F)cc2)c(C#N)c2nc3ccccc3nc21,x,x,x,19.8,55.7*,x
O=C(Nc1ccc2ccccc2c1)C1CC2CCC1C2 (configuration not stated),-16.7,x,x,x,x,-0.4
CCC(C)(C)C1CCc2c(sc(NC(=O)c3ccccc3C(=O)O)c2C#N)C1 (configuration not stated),4.2,1.5,-17.3,27.0*,-1.8,-11.7
CC(=O)c1c(C)[nH]c(C(=O)Nc2nc(-c3ccc(Cl)cc3)cs2)c1C,-1.5,-3.4,-4.4,51.0*,-5.8,2.4
O=C(NC(CC1=CCCCC1)c1ccc2ccccc2c1)C(F)(F)F (configuration not stated),-7.8,-2.5,x,x,x,-5.1
COCCNC(=O)c1oc2ccc3c(c2c1C)C(O)CC(C)(C)O3 (configuration not stated),-1.7,3.8,4.3,x,x,-6.4
COc1ccccc1NC(=O)Cn1c(CN2CCCCC2)nc2ccccc2c1=O,-4.5,-6.4,-6.8,-1.6,0.6,-2.1
NS(=O)(=O)c1ccc(-c2ccc(C=O)o2)cc1,2.9,4.9,x,0.6,-1.3,0.7
Cc1ccc(Nc2nc(-c3c(C)nc4ccccn34)cs2)cc1,34.9*,-6.1,20.2,11.1,7.0,6.7
CCOC(=O)CSc1nc2cc3c(cc2cc1C#N)OCO3,-0.2,3.2,2.0,22.0,-1.6,-0.4
C=CCN1C(=O)/C(=C2/Sc3ccccc3N2CCCS(=O)(=O)O)SC1=S,36.4*,1.6,17.1,6.6,14.1,3.3
O=C(NCCc1ccccc1)OCc1cn(Cc2ccccc2C(F)(F)F)nn1,3.4,x,x,x,x,-0.8
Cc1cc(C(=O)CC#N)c(C)n1-c1ccc(OC(F)F)cc1,-10.7,3.4,-1.9,36.1*,5.4,-4.4
COC(=O)C[C@@H]1CC[C@@H]2[C@H](COc3ccc(NC(=O)Nc4c(C)noc4C)cc3C(=O)N2C)O1,4.7,x,x,x,x,-0.3
CCCCCCCCN1C(=O)[C@@H](CC(=O)NCc2cccc(C(F)(F)F)c2)C[C@@]2(C(=O)OC)C1=C[C@H](C(C)C)O[C@@H]2C1CC1,0.9,x,x,x,x,3.9
CN(Cc1cn(CC2CCCCC2)nn1)S(=O)(=O)c1ccccc1Br,5.9,x,x,x,x,-0.5
Cc1ccc(NC(=S)/C(C#N)=C2/Nc3ccccc3S2)cc1,63.4*,7.2,1.4,x,x,3.5
Cc1ccccc1C(=O)N1CCC(C(=O)Nc2cccc(F)c2)CC1,-4.6,-0.2,0.5,-2.6,-0.8,26.3*
CCc1[nH]nc2c1C(c1cccc(OC(=O)N3CCOCC3)c1)C(C#N)=C(N)O2 (configuration not stated),-0.3,6.6,1.7,-1.2,2.7,25.0*
COc1ccc2c3c([nH]c2c1)[C@]1(CCNC=O)Nc2ccccc2C1=NCC3,7.0,x,x,x,x,-0.4
CCc1nc(C)ccc1OCC(=O)NCCCN(C)C,16.6,7.6,9.0,2.3,-0.6,19.8*
Cc1noc(C)c1CSc1nc2ccccc2nc1NS(=O)(=O)c1ccc(Cl)cc1,x,x,-24.9,27.4*,-6.2,x
Cc1c(C(=O)OC/C(O)=C(\C#N)c2nc3ccccc3[nH]2)oc2ccccc12,3.7,3.6,-1.7,31.5*,-2.9,-1.8
NC(=O)c1sc2nc3c(c(-c4ccco4)c2c1N)CCCC3,7.5,-7.5,3.1,11.0,2.9,0.9
SMILES,mABHD4 FP,TCR CD3 inh,HTRA1 inhibitor,PME-1 inh,Fam108B inh,SIAE inh
N=c1oc2cc(O)ccc2cc1C(=O)Nc1nc2ccccc2s1,2.9,6.0,2.8,29.7*,14.6,-0.2
Cc1ccc(C(=O)N2CCN(C3c4cccc5cccc(c45)C3NS(=O)(=O)c3ccccc3)CC2)cc1 (configuration not stated),-7.8,-4.2,-53.3,-3.6,-8.9,-7.0
c1ccc(-c2nc3c(ccc4ccccc43)[nH]2)nc1,7.3,-2.5,36.1,7.5,-1.9,29.0*
O=C(N/N=C/c1ccccc1)c1ccc2c(c1)OCO2,1.2,-1.2,-8.1,-2.8,4.2,0.5
Cc1cc(O)ccc1Nc1nc2ccccc2nc1Nc1ccc(O)cc1C,23.4,13.6,34.3,17.1,9.5,19.9*
Oc1ccc(/C=N/NC(=S)Nc2cccnc2)cc1O,26.0,24.2*,14.6,11.5,10.5,6.8
